Experimental data from ChEMBL document CHEMBL1938357, “Inhibition of Dengue virus and West Nile virus proteases by click chemistry-derived benz[d]isothiazol-3(2H)-one derivatives” (Bioorg Med Chem, 2012).
Calls of active or inactive are those of the source. The calls are words filed in the database; no cut-off is given here.

Assays:
dengue virus type 2 [1] = experiment: Inhibition of Dengue virus 2 NS2B-NS3 protease expressed in Escherichia coli using Bz-Nle-Lys-Arg-Arg-AMC as substrate at 25 uM measured every 90 sec upto 30 mins by spectrofluorometry
In short: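 DENV2 NS2B(hydrophilic cofactor)-NS3pro, linked via Q-R and expressed in E. coli Top 10 F′, at 25 nM in 200 mM Tris-HCl pH 9.5, 6 mM NaCl, 30% glycerol. Compound at 25 μM (1% DMSO final) was pre-incubated at room temperature with enzyme. Bz-Nle-Lys-Arg-Arg-AMC added at 5.0 μM; read at 37 °C, ex 380/em 460 nm, every 90 s up to 30 min. % inhibition from RFU ± compound; triplicate averages.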

dengue virus type 2 [2] = experiment: Inhibition of Dengue virus 2 NS2B-NS3 protease expressed in Escherichia coli using Bz-Nle-Lys-Arg-Arg-AMC as substrate at 25 uM measured every 90 sec upto 30 mins by spectrofluorometry in the presence of 0.1% CHAPS
In short: (§1)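 Detergent re-screen: 200 mM Tris-HCl pH 9.5, 6 mM NaCl, 30% glycerol, 0.1% CHAPS, with DENV2 NS2B-NS3pro at 25 nM or WNV NS2BH-NS3pro (5-residue spacer) at 28 nM. Compound at 25 μM, 1% DMSO final, pre-incubated at room temperature with enzyme. Substrate Bz-Nle-Lys-Arg-Arg-AMC at 5.0 μM; fluorescence at 380/460 nm at 37 °C over 30 min. Percent inhibition from RFU with vs without compound; triplicate averages.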

West Nile virus = experiment: Inhibition of West Nile virus NS2B-NS3 protease expressed in Escherichia coli using Bz-Nle-Lys-Arg-Arg-AMC as substrate at 25 uM measured every 90 sec upto 30 mins by spectrofluorometry; in short: as §1
[3] = Inhibition of Dengue virus 2 NS2B-NS3 protease expressed in Escherichia coli using Bz-Nle-Lys-Arg-Arg-AMC as substrate measured every 90 sec upto 30 mins by spectrofluorometry; parameters: species or system dengue virus type 2
In short: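 Inhibitors at 10 nM, 50 nM, 0.1, 1, 2, 5, 10 and 25 μM were incubated 15 min with DENV2 NS2B-NS3pro (50 nM) in 200 mM Tris-HCl, 6 mM NaCl, 30% glycerol, pH 9.5. Bz-Nle-Lys-Arg-Arg-AMC (5.0 μM) was then added. Signal recorded at 37 °C (ex 380, em 460 nm) with buffer subtracted. IC50 derived by curve fitting.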

[4] = Inhibition of Dengue virus 2 NS2B-NS3 protease expressed in Escherichia coli using Bz-Nle-Lys-Arg-Arg-AMC as substrate by spectrofluorometry; parameters: species or system dengue virus type 2

Row | inhibition (dengue virus type 2 [1]) | inhibition (dengue virus type 2 [2]) | inhibition (West Nile virus) | IC50 [3] | Structure (SMILES) | Ki [4]
1 | inactive | – | – | – | O=C(Cn1sc2ccccc2c1=O)NCc1cn(CCOc2ccccc2)nn1 | –
2 | inactive | – | – | – | O=C(Cn1sc2ccccc2c1=O)NCc1cn(Cc2ccc(F)cc2)nn1 | –
3 | inactive | – | – | – | O=C(Cn1sc2ccccc2c1=O)NCc1cn(CC(=O)Nc2ccccc2)nn1 | –
4 | inactive | – | – | – | O=C(Cn1sc2ccccc2c1=O)NCc1cn(Cc2ccccc2)nn1 | –
5 | inactive | – | – | – | COC(=O)c1cccc(Cn2cc(CNC(=O)Cn3sc4ccccc4c3=O)nn2)c1 | –
6 | Active | Active | – | – | COC(=O)c1cccc(Cn2cc(COc3cccc(NC(=O)Cn4sc5ccccc5c4=O)c3)nn2)c1 | –
7 | inactive | – | – | – | O=C(Cn1sc2ccccc2c1=O)NCc1cn(CC(=O)c2ccccc2)nn1 | –
8 | inactive | – | – | – | O=C(O)Cn1cc(CNC(=O)Cn2sc3ccccc3c2=O)nn1 | –
9 | inactive | – | – | – | O=C(Cn1sc2ccccc2c1=O)NCc1cn(CCCc2ccccc2)nn1 | –
10 | inactive | – | – | – | O=C(Cn1sc2ccccc2c1=O)NCc1cn(CSc2ccccc2)nn1 | –
11 | inactive | – | – | – | O=C(Cn1sc2ccccc2c1=O)NCc1cn(Cc2cccc(F)c2)nn1 | –
12 | inactive | – | – | – | O=C(Cn1sc2ccccc2c1=O)NCc1cn(CCc2ccccc2)nn1 | –
13 | inactive | – | – | – | COc1ccc(Cn2cc(CNC(=O)Cn3sc4ccccc4c3=O)nn2)cc1 | –

Second part, the molecule before the results:

Row | Structure (SMILES) | inhibition (dengue virus type 2 [1]) | inhibition (dengue virus type 2 [2]) | inhibition (West Nile virus) | IC50 [3] | Ki [4]
14 | O=C(Cn1cc(COc2cccc(NC(=O)Cn3sc4ccccc4c3=O)c2)nn1)Nc1cccc(Oc2ccccc2)c1 | Active | Active | Active | 4.59 µM | –
15 | CC(C)(C)OC(=O)Cn1cc(CNC(=O)Cn2sc3ccccc3c2=O)nn1 | inactive | – | – | – | –
16 | O=C(Cn1sc2ccccc2c1=O)Nc1cccc(OCc2cn(CC(=O)c3ccccc3)nn2)c1 | Active | Active | Active | 6.22 µM | –
17 | O=C(Cn1sc2ccccc2c1=O)NCc1cn(CC(=O)Nc2ccc(Oc3ccccc3)cc2)nn1 | Active | Active | Active | 4.87 µM | –
18 | O=C(Cn1sc2ccccc2c1=O)NCc1cn(CC(=O)Nc2ccccc2Oc2ccccc2)nn1 | inactive | – | – | – | –
19 | O=C(Cn1sc2ccccc2c1=O)NCc1cn(CC(=O)Nc2cccc(Oc3ccccc3)c2)nn1 | Active | Active | – | – | –
20 | O=C(Cn1cc(COc2cccc(NC(=O)Cn3sc4ccccc4c3=O)c2)nn1)Nc1ccc(Oc2ccccc2)cc1 | Active | Active | Active | 4.45 µM | –
21 | O=C(Cn1cc(COc2cccc(NC(=O)Cn3sc4ccccc4c3=O)c2)nn1)Nc1ccccc1 | Active | Active | Active | 13.4 µM | –
22 | O=C(Cn1sc2ccccc2c1=O)Nc1cccc(OCc2cn(CC(=O)Nc3ccccc3Oc3ccccc3)nn2)c1 | Active | Active | Active | 3.48 µM | 4.77 µM
